From ChEMBL document CHEMBL1156119 (J Med Chem, 2009)
Activity calls are given as the source filed them. No cut-off for these calls is given here.

Columns and labels:
[1] = molecular target: Major prion protein (Mus musculus) (UniProt P04925); experiment: Binding affinity to mouse PrP up to 40 uM by surface plasmon resonance assay
[2] = molecular target: Major prion protein (Homo sapiens) (UniProt P04156); experiment: Binding affinity to human PrP up to 40 uM by surface plasmon resonance assay
[3] = Antiprion activity against Scrapie prion protein-mediated scrapie in mouse SMB cells assessed as remaining PrP-Sc level after 5 days by Bradford assay; type: cell-based; conditions: 120 h
Procedure, shortened: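 Same SMB dot-blot protocol with 5-day exposure. Compounds were rescreened over a range of concentrations to fit an EC₅₀ from dose-response curves. Each determination was run in triplicate, in at least two independent experiments. PrP^Sc was measured relative to an untreated DMSO-only control.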

SMB [4] = experiment: Antiprion activity against Scrapie prion protein-mediated scrapie in mouse SMB cells assessed as remaining PrP-Sc level at 10 uM after 5 days by Bradford assay relative to control; type: cell-based
Procedure, shortened: (§1)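 SMB scrapie-infected mouse cells, non-neuronal, in medium 199 with 10% newborn calf and 5% fetal calf serum, seeded at 3 × 10⁴ cells/well and attached for 24 h. Compound DMSO stocks were diluted via HBSS into medium and applied for 5 days. Lysates of ~30-40 μg protein/well were dot-blotted, digested with proteinase K at 75 μg mL⁻¹ (1 h, 37 °C) and denatured in 1.8 M guanidine thiocyanate. Read-out was %PrP^Sc versus DMSO-only control, in triplicate.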

SMB [5] = experiment: Antiprion activity against Scrapie prion protein-mediated scrapie in mouse SMB cells by dot blot analysis; type: cell-based; procedure, shortened: as §1
SMB [6] = experiment: Antiprion activity against Scrapie prion protein-mediated scrapie in mouse SMB cells assessed as remaining PrP-Sc level at 1 uM after 5 days by Bradford assay relative to control; type: cell-based
Procedure, shortened: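 Compound DMSO stocks were diluted via HBSS into medium and applied for 5 days. Lysates of ~30-40 μg protein/well were dot-blotted, digested with proteinase K at 75 μg mL⁻¹ (1 h, 37 °C) and denatured in 1.8 M guanidine thiocyanate. Read-out was %PrP^Sc versus DMSO-only control, in triplicate.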

[7] = Cytotoxicity against mouse SMB cells at 20 uM after 5 days by MTT assay; type: cell-based; conditions: 120 h
Procedure, shortened: (§2)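 SMB cells were seeded at 3 × 10⁴ cells/well and attached for 24 h. Compound was added from DMSO stock diluted through HBSS into the medium, and cells were exposed for 5 days. Viability was read by MTT assay following the standard reagent protocol.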

SMB [8] = experiment: Antiprion activity against Scrapie prion protein-mediated scrapie in mouse SMB cells assessed as remaining PrP-Sc level at 20 uM after 5 days by Bradford assay relative to control; type: cell-based; procedure, shortened: as §1
[9] = Cytotoxicity against mouse SMB cells at 10 uM after 5 days by MTT assay; type: cell-based; conditions: 120 h; procedure, shortened: as §2
[10] = Antiprion activity against Scrapie prion protein-mediated scrapie in RML mouse ScN2a cells assessed as reduction of PrP-Sc level after 6 days by immunoblotting; type: cell-based; conditions: 144 h
[11] = Antiprion activity against Scrapie prion protein-mediated scrapie in mouse ScNB cells assessed as PrP-res accumulation after 4 days by immunoblotting; type: cell-based; conditions: 96 h
SMB [12] = experiment: Antiprion activity against Scrapie prion protein-mediated scrapie in mouse SMB cells assessed as remaining PrP-Sc level at 24 uM after 5 days by Bradford assay relative to control; type: cell-based

Major prion protein (Mus musculus), sequence (P04925 whole entry): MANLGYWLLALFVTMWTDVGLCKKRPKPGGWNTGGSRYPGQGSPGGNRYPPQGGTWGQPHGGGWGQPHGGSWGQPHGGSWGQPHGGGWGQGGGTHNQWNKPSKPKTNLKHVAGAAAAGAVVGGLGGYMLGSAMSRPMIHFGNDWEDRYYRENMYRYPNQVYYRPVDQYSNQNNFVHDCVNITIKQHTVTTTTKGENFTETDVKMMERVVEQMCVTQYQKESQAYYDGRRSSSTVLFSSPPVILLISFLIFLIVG

Row | SMILES | Activity [1] | Activity [2] | EC50 [3] [nM] | Activity (SMB [6]) [%] | further results
1 | COc1cccc(NC(=O)C(=O)c2c[nH]c3ccccc23)c1 | inactive | inactive | 230 |  | Remaining PrP-Sc level (SMB [4]): 17.5%
2 | O=C(Nc1ccc(N2CCCCC2)cc1)C(=O)c1c[nH]c2ccccc12 |  |  | 72 | 6.5 | Activity (SMB [5]): Dose-dependent effect
3 | CC(C)NC(=O)C(=O)c1c[nH]c2ccccc12 |  |  |  |  | Activity [7]: Toxic; Remaining PrP-Sc level (SMB [8]): 74.9%; Activity [9]: Toxic
4 | CCN(CC)CCCC(C)Nc1c2ccc(Cl)cc2nc2ccc(OC)cc12 (configuration not stated) [QUINACRINE] |  |  | 420 |  | EC50 [10]: 300 nM
5 | O=C(Nc1ccc(N2CCOCC2)cc1)C(=O)c1c[nH]c2ccccc12 |  |  | 9 | 4.6 | Activity (SMB [5]): Dose-dependent effect
6 | COc1ccc(NC(=O)C(=O)c2c[nH]c3ccccc23)cc1 | inactive | inactive | 11 | 6.7 | 
7 | O=C(Nc1ccc(F)nc1)C(=O)c1c[nH]c2ccccc12 |  |  | 1210 | 52.3 | Activity (SMB [5]): Dose-dependent effect
8 | O=C(Nc1ccc(O)cc1)C(=O)c1c[nH]c2ccccc12 | inactive | inactive | 240 | 17.8 | 
9 | COc1cc(/C=C/C(=O)CC(=O)/C=C/c2ccc(O)c(OC)c2)ccc1O [CURCUMIN] |  |  | 950 |  | EC50 [11]: 10 nM
10 | O=C(Nc1cccc(F)c1)C(=O)c1c[nH]c2ccccc12 | inactive | inactive | 640 | 27.1 | 
11 | O=C(Nc1cnc2ccccc2c1)C(=O)c1c[nH]c2ccccc12 | inactive | inactive | 170 | 41.3 | 
12 | CN(C(=O)C(=O)c1c[nH]c2ccccc12)c1ccccc1 |  |  |  |  | Activity (SMB [12]): 127%
